Data: ChEMBL document CHEMBL2040797, “Synthesis of benzimidazoles bearing oxadiazole nucleus as anticancer agents” (2012)

Legend:
Type in all cases: functional
[1] = test system: EKVX; assay: Growth inhibition of human EKVX cells at 10 uM after 48 hrs by sulforhodamine B assay; conditions: read-out: GI
Procedure, shortened: (§1)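 NCI one-dose primary screen at 10 (printed mM) across the 60-line panel. Cells in RPMI 1640 with 5% FBS and 2 mM L-glutamine, plated at 5000–40,000 cells/well and incubated 24 h before dosing. Exposure 48 h at 37 °C, 5% CO2. Adherent cells were fixed with cold TCA, suspension cells fixed after settling. SRB stain, absorbance 515 nm. Reported as percent growth of treated cells relative to control.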

[2] = test system: HOP-62; assay: Growth inhibition of human HOP62 cells at 10 uM after 48 hrs by sulforhodamine B assay; conditions: HOP-62, 48 h, read-out: GI; procedure, shortened: as §1
[3] = test system: SW-620; assay: Growth inhibition of human SW620 cells at 10 uM after 48 hrs by sulforhodamine B assay; conditions: SW-620, 48 h, read-out: GI
Procedure, shortened: (§2)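 NCI-60 single-dose screen. Cells grown in RPMI 1640 with 5% FBS and L-glutamine, plated at 5000–40,000 cells/well by doubling time, and preincubated 24 h at 37 °C, 5% CO2. Compound stocks in DMSO, added at one concentration, then incubated 48 h. Adherent cells fixed with cold TCA (10% final), stained with 0.4% SRB, dye solubilized in 10 mM Tris base, A515 read. Reported as percent growth relative to untreated control.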

[4] = test system: SF-268; assay: Growth inhibition of human SF268 cells at 10 uM after 48 hrs by sulforhodamine B assay; conditions: SF-268, 48 h, read-out: GI; procedure, shortened: as §1
[5] = test system: SF-295; assay: Growth inhibition of human SF295 cells at 10 uM after 48 hrs by sulforhodamine B assay; conditions: SF-295, 48 h, read-out: GI; procedure, shortened: as §1
[6] = test system: SNB-75; assay: Growth inhibition of human SNB75 cells at 10 uM after 48 hrs by sulforhodamine B assay; conditions: SNB-75, 48 h, read-out: GI; procedure, shortened: as §2
[7] = test system: SK-MEL-5; assay: Growth inhibition of human SK-MEL-5 cells at 10 uM after 48 hrs by sulforhodamine B assay; conditions: SK-MEL-5, 48 h, read-out: GI; procedure, shortened: as §2
[8] = test system: UACC-257; assay: Growth inhibition of human UACC257 cells at 10 uM after 48 hrs by sulforhodamine B assay; conditions: UACC-257, 48 h, read-out: GI; procedure, shortened: as §2
[9] = test system: OVCAR-8; assay: Growth inhibition of human OVCAR8 cells at 10 uM after 48 hrs by sulforhodamine B assay; conditions: OVCAR-8, 48 h, read-out: GI; procedure, shortened: as §1
[10] = test system: NCI/ADR-RES; assay: Growth inhibition of human NCI/ADR-RES cells at 10 uM after 48 hrs by sulforhodamine B assay; conditions: read-out: GI; procedure, shortened: as §1
[11] = test system: 786-0; assay: Growth inhibition of human 786-0 cells at 10 uM after 48 hrs by sulforhodamine B assay; conditions: 786-0, 48 h, read-out: GI; procedure, shortened: as §1
[12] = test system: PC-3; assay: Growth inhibition of human PC3 cells at 10 uM after 48 hrs by sulforhodamine B assay; conditions: PC-3, 48 h, read-out: GI; procedure, shortened: as §1
[13] = test system: MCF7; assay: Growth inhibition of human MCF7 cells at 10 uM after 48 hrs by sulforhodamine B assay; conditions: MCF7, 48 h, read-out: GI; procedure, shortened: as §1
[14] = Growth inhibition of human Hs 578T cells at 10 uM after 48 hrs by sulforhodamine B assay; conditions: read-out: GI; procedure, shortened: as §1
[15] = test system: BT-549; assay: Growth inhibition of human BT549 cells at 10 uM after 48 hrs by sulforhodamine B assay; conditions: BT-549, 48 h, read-out: GI; procedure, shortened: as §1
[16] = test system: MDA-MB-468; assay: Growth inhibition of human MDA-MB-468 cells at 10 uM after 48 hrs by sulforhodamine B assay; conditions: MDA-MB-468, 48 h, read-out: GI; procedure, shortened: as §1
[17] = test system: CCRF-CEM; assay: Cytotoxicity against human CCRF-CEM cells after 48 hrs by sulforhodamine B assay
Procedure, shortened: (§3)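 NCI 60-panel screen. Cells were grown in RPMI 1640 with 5% FBS and L-glutamine and plated at 5000–40,000 cells/well according to doubling time. They were preincubated 24 h at 37 °C, 5% CO2, then exposed 48 h to five 10-fold dilutions. Adherent cells were fixed with cold TCA, final 10%; suspension cells were fixed after settling. Cells were stained with 0.4% SRB and read at 515 nm. Tz/C/Ti growth curves gave GI50, TGI and LC50.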

[18] = test system: SR; assay: Cytotoxicity against human SR cells after 48 hrs by sulforhodamine B assay; procedure, shortened: as §3
[19] = test system: A549; assay: Cytotoxicity against human A549 cells after 48 hrs by sulforhodamine B assay; conditions: A549, 48 h; procedure, shortened: as §3
[20] = test system: EKVX; assay: Cytotoxicity against human EKVX cells after 48 hrs by sulforhodamine B assay; procedure, shortened: as §3
[21] = test system: HCC 2998; assay: Cytotoxicity against human HCC2998 cells after 48 hrs by sulforhodamine B assay; conditions: HCC 2998, 48 h; procedure, shortened: as §3
[22] = test system: SK-MEL-28; assay: Cytotoxicity against human SK-MEL-28 cells after 48 hrs by sulforhodamine B assay; conditions: SK-MEL-28, 48 h; procedure, shortened: as §3
[23] = test system: NCI/ADR-RES; assay: Cytotoxicity against human NCI/ADR-RES cells after 48 hrs by sulforhodamine B assay; procedure, shortened: as §3
[24] = test system: ACHN; assay: Cytotoxicity against human ACHN cells after 48 hrs by sulforhodamine B assay; procedure, shortened: as §3
[25] = test system: DU-145; assay: Cytotoxicity against human DU145 cells after 48 hrs by sulforhodamine B assay; conditions: DU-145, 48 h; procedure, shortened: as §3
[26] = test system: MDA-MB-231; assay: Cytotoxicity against human MDA-MB-231 cells after 48 hrs by sulforhodamine B assay; conditions: MDA-MB-231, 48 h; procedure, shortened: as §3
[27] = test system: T47D; assay: Cytotoxicity against human T47D cells after 48 hrs by sulforhodamine B assay; procedure, shortened: as §3
[28] = test system: CCRF-CEM; assay: Growth inhibition of human CCRF-CEM cells at 10 uM after 48 hrs by sulforhodamine B assay; conditions: read-out: GI; procedure, shortened: as §1
[29] = test system: HL-60(TB); assay: Growth inhibition of human HL-60(TB) cells at 10 uM after 48 hrs by sulforhodamine B assay; conditions: HL-60, 48 h, read-out: GI
Procedure, shortened: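 NCI 60-panel primary one-dose screen. Cells are grown in RPMI 1640 with 5% FBS, plated by doubling time and pre-incubated 24 h at 37 °C, 5% CO2. They are exposed for 48 h to a single concentration. Settled suspension cells are fixed, then SRB-stained with absorbance at 515 nm. Output is percent growth of treated cells relative to untreated control, reported as a mean graph.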

[30] = read-out: LC50 (the source's name)

O=C(CCc1nnc(-c2ccc(Cl)cc2Cl)o1)c1nc2ccccc2[nH]1
inhibition of growth at 10 µM [1]: 39%
inhibition of growth at 10 µM [2]: 28.4%
inhibition of growth at 10 µM [3]: 64.2%
inhibition of growth at 10 µM [4]: 31.9%
inhibition of growth at 10 µM [5]: 40.5%
inhibition of growth at 10 µM [6]: 36.6%
inhibition of growth at 10 µM [7]: 33%
inhibition of growth at 10 µM [8]: 21.4%
inhibition of growth at 10 µM [9]: 42.8%
inhibition of growth at 10 µM [10]: 36.7%
inhibition of growth at 10 µM [11]: 26.2%
inhibition of growth at 10 µM [12]: 46.9%
inhibition of growth at 10 µM [13]: 55.3%
inhibition of growth at 10 µM [14]: 17.7%
inhibition of growth at 10 µM [15]: 43.6%
inhibition of growth at 10 µM [16]: 102%
GI50 [17]: 4.86 µM
TGI [17]: 66 µM
CC50 [17, 30]: 100 µM
GI50 [18]: 2.63 µM
TGI [18]: 15.2 µM
CC50 [18, 30]: 100 µM
GI50 [19]: 10.4 µM
TGI [19]: 100 µM
CC50 [19, 30]: 100 µM
GI50 [20]: 5.48 µM
TGI [20]: 100 µM
CC50 [20, 30]: 100 µM
GI50 [21]: 6.52 µM
TGI [21]: 32.3 µM
CC50 [21, 30]: 100 µM
GI50 [22]: 12.7 µM
TGI [22]: 42.7 µM
CC50 [22, 30]: 100 µM
GI50 [23]: 5.4 µM
TGI [23]: 100 µM
CC50 [23, 30]: 100 µM
GI50 [24]: 11.9 µM
TGI [24]: 100 µM
CC50 [24, 30]: 100 µM
GI50 [25]: 17.8 µM
TGI [25]: 100 µM
CC50 [25, 30]: 100 µM
GI50 [26]: 2.68 µM
TGI [26]: 42.6 µM
CC50 [26, 30]: 100 µM
GI50 [27]: 3.34 µM
TGI [27]: 60 µM
CC50 [27, 30]: 100 µM
inhibition of growth at 10 µM [28]: 52.7%
inhibition of growth at 10 µM [29]: 134%
